Laboratory results as given in ChEMBL document CHEMBL1129034, “Novel N6-(substituted-phenylcarbamoyl)adenosine-5'-uronamides as potent agonists for A3 adenosine receptors” (J Med Chem, 1996).

How the values were obtained:
Adenosine receptor A2a = Adenosine receptor A2a (Rattus norvegicus, UniProt P30543); assay: Displacement of [3H]-CGS- 21680 from Adenosine A2A receptor in rat striatal homogenates
In short: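 Rat striatal homogenates labelled with [3H]CGS 21680 for A2A; IC50 by probit analysis over at least six concentrations, Ki via Cheng-Prusoff using Kd 18.5 nM; n = 3-4, Ki ± SEM in nM.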

Adenosine receptor A1 = biological target: T1, Adenosine receptor A1 (Rattus norvegicus, UniProt P25099); assay: Displacement of [3H]CHA from Adenosine A1 receptor in rat brain homogenates; assay type: tissue-based
T1 sequence (P25099 whole entry): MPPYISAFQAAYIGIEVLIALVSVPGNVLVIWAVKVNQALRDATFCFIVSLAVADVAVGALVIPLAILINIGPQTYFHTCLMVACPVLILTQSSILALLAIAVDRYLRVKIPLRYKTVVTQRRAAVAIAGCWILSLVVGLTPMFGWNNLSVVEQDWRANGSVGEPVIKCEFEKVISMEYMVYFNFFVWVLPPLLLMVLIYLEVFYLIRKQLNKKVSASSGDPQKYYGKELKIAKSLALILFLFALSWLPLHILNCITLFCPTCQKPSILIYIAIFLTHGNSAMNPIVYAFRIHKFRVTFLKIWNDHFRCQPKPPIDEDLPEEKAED

[1] = biological target: Adenosine receptors; A1 & A3 (Rattus norvegicus) (UniProt P25099+P28647); assay: Selectivity, ratio between A1 receptor binding affinity / A3 receptor binding affinity; assay type: protein assay
Adenosine receptor A3 = biological target: T2, Adenosine receptor A3 (Rattus norvegicus, UniProt P28647); assay: Displacement of [125I]AB-MECA from cloned rat Adenosine A3 receptor in stably transfected CHO cells; assay type: cell-based
T2 sequence (P28647 whole entry): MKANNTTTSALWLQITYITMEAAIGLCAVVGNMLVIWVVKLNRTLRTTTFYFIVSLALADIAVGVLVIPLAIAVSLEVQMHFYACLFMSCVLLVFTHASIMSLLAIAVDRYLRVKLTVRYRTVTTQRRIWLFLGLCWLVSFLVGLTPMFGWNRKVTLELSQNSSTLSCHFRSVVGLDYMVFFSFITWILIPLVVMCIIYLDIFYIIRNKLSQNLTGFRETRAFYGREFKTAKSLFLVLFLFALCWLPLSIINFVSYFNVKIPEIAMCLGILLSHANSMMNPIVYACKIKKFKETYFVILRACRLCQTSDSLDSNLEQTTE
In short: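 Membranes from CHO cells stably expressing rat A3 receptor, labelled with [125I]AB-MECA; IC50 by probit analysis from at least six concentrations, converted to Ki by Cheng-Prusoff with Kd 1.48 nM; n = 3, Ki ± SEM in nM.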

[2] = biological target: Adenosine receptor A2a and A3 (Rattus norvegicus) (UniProt P30543+P28647); assay: Selectivity, ratio between A2A receptor binding affinity / A3 receptor binding affinity; assay type: protein assay
Sequence of Adenosine receptor A2a and A3 (Rattus norvegicus) (P30543 whole entry, looked up, one chain of several): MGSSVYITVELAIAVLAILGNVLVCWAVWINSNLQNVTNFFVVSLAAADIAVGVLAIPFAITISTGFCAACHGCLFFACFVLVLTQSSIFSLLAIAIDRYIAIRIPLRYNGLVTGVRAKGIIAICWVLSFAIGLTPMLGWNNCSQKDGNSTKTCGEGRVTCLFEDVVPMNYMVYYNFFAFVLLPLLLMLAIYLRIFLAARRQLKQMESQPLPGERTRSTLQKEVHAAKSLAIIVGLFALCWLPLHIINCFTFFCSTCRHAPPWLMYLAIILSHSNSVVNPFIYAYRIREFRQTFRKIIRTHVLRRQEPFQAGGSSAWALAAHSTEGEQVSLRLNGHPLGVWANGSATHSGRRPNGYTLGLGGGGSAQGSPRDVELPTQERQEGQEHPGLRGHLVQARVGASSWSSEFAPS

Sequence of Adenosine receptor A2a (P30543 whole entry): as the sequence (P30543 whole entry, looked up, one chain of several) above

| SMILES | Ki (Adenosine receptor A2a) [nM] | Ki (Adenosine receptor A1) [nM] | Selectivity [1] | Ki (Adenosine receptor A3) [nM] | Selectivity [2] |
| --- | --- | --- | --- | --- | --- |
| CCNC(=O)[C@H]1O[C@@H](n2cnc3c(NC(=O)NC(C)(C)C)ncnc32)[C@H](O)[C@@H]1O | 3670 | 1440 | 0.75 | 1930 | 1.9 |
| CCNC(=O)[C@H]1O[C@@H](n2cnc3c(NC(=O)Nc4ccccc4C(F)(F)F)ncnc32)[C@H](O)[C@@H]1O | 10000 | 384 | 7.4 | 54 | 190 |
| CCCCCCCCNC(=O)Nc1ncnc2c1ncn2[C@@H]1O[C@H](C(=O)NCC)[C@@H](O)[C@H]1O | 3070 | 448 | 1.4 | 326 | 9.4 |
| CCNC(=O)[C@H]1O[C@@H](n2cnc3c(NC(=O)Nc4ccccc4Cl)ncnc32)[C@H](O)[C@@H]1O | 1340 | 111 | 15 | 7.4 | 180 |
| CCNC(=O)[C@H]1O[C@@H](n2cnc3c(NC(=O)Nc4cccc(I)c4)ncnc32)[C@H](O)[C@@H]1O | 3940 |  | 0.5 | 30 | 130 |
| CCNC(=O)[C@H]1O[C@@H](n2cnc3c(NC(=O)Nc4ccc(OC)cc4)ncnc32)[C@H](O)[C@@H]1O | 3360 | 33 | 4.9 | 6.6 | 510 |
| CCNC(=O)[C@H]1O[C@@H](n2cnc3c(NC(=O)Nc4ccc(I)cc4)ncnc32)[C@H](O)[C@@H]1O | 561 | 64 | 0.6 | 101 | 5.6 |
| CNC(=O)[C@H]1O[C@@H](n2cnc3c(NC(=O)Nc4ccc(OC)cc4)ncnc32)[C@H](O)[C@@H]1O | 8750 | 491 | 8.8 | 56 | 160 |
| CCNC(=O)[C@H]1O[C@@H](n2cnc3c(NC(=O)Nc4ccccc4I)ncnc32)[C@H](O)[C@@H]1O | 440 | 179 | 5.6 | 32 | 14 |
| CCNC(=O)[C@H]1O[C@@H](n2cnc3c(NC(=O)Nc4ccccc4F)ncnc32)[C@H](O)[C@@H]1O | 528 | 77 | 2.2 | 34 | 15 |
| CCNC(=O)[C@H]1OC(n2cnc3c(NC(=O)Nc4ccc(C(F)(F)F)cc4)ncnc32)[C@H](O)[C@@H]1O (some centres undefined) | 4830 | 739 | 4.9 | 150 | 32 |
| CCNC(=O)[C@H]1O[C@@H](n2cnc3c(NC(=O)Nc4ccc(C)cc4)ncnc32)[C@H](O)[C@@H]1O | 351 | 124 | 3.8 | 32.3 | 11 |
| CCNC(=O)[C@H]1O[C@@H](n2cnc3c(NC(=O)Nc4ccc(F)cc4)ncnc32)[C@H](O)[C@@H]1O | 1380 | 85 | 4.4 | 19 | 72 |
| CCNC(=O)[C@H]1O[C@@H](n2cnc3c(NC(=O)Nc4ccccc4OC)ncnc32)[C@H](O)[C@@H]1O | 1160 | 73 | 2.4 | 30 | 38 |

The next lines start with the values.

| Ki (Adenosine receptor A2a) [nM] | Ki (Adenosine receptor A1) [nM] | Selectivity [1] | Ki (Adenosine receptor A3) [nM] | Selectivity [2] | SMILES |
| --- | --- | --- | --- | --- | --- |
| 6700 | 550 | 4.8 | 115 | 58 | CNC(=O)[C@H]1O[C@@H](n2cnc3c(NC(=O)Nc4cccc(Cl)c4)ncnc32)[C@H](O)[C@@H]1O |
| 3860 | 113 | 2.7 | 42 | 92 | CCNC(=O)[C@H]1O[C@@H](n2cnc3c(NC(=O)Nc4cccc(OC)c4)ncnc32)[C@H](O)[C@@H]1O |
| 5360 | 110 | 2.8 | 39 | 140 | CCNC(=O)[C@H]1O[C@@H](n2cnc3c(NC(=O)Nc4ccccc4)ncnc32)[C@H](O)[C@@H]1O |
| 1490 | 72 | 0.6 | 114 | 13 | CCNC(=O)[C@H]1O[C@@H](n2cnc3c(NC(=O)Nc4ccc(Cl)cc4)ncnc32)[C@H](O)[C@@H]1O |
| 2300 | 700 | 9.1 | 77 | 30 | CCNC(=O)[C@H]1OC(n2cnc3c(NC(=O)Nc4cccc(C(F)(F)F)c4)ncnc32)[C@H](O)[C@@H]1O (some centres undefined) |
| 611 | 103 | 2.6 | 39 | 16 | CCNC(=O)[C@H]1O[C@@H](n2cnc3c(NC(=O)Nc4cccc(F)c4)ncnc32)[C@H](O)[C@@H]1O |
| 420 | 45 | 10 | 4.4 | 96 | CCNC(=O)[C@H]1O[C@@H](n2cnc3c(NC(=O)Nc4cccc(Cl)c4)ncnc32)[C@H](O)[C@@H]1O |
| 286 | 252 | 0.9 | 275 | 1 | CCNC(=O)[C@H]1O[C@@H](n2cnc3c(NC(=O)Nc4cccc(Br)c4)ncnc32)[C@H](O)[C@@H]1O |
